The values below come from ChEMBL document CHEMBL1122009, “Activated N-nitrosocarbamates for regioselective synthesis of N-nitrosoureas” (J Med Chem, 1982).

Values joined by “and” are separate entries in the source; they are usually repeats but may differ in a detail not shown here. Equal entries are not always repeated. Active and inactive are the calls of the source.

Series [1] relates to Mus musculus. Nature of the series: Compound was tested for its antitumor activity on L1210 leukemia in mice at the dose of 20 mg/kg (i.p.); Not significant. It counts as functional, organism-based. Also on record: dose 20 mg/kg.
Series [2] can be described thus: Acute LD50 of compound was evaluated on L1210 leukemia in mice when administered intraperitoneally. As to conditions: mouse, in vivo, ip. It counts as ADME, organism-based. An outline of the steps:
(§1)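 Adult B6D2F1 mice were inoculated ip with 10^5 L1210 leukemia cells on day 0. Compound in olive oil (2-150 mg/kg, ip) was given on day 1 and repeated on days 5 and 9 only in mice without signs of toxicity. Mortality was monitored daily, with autopsy to separate leukemic from toxic deaths. Acute LD50 was determined graphically.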

The test system of series [3] is Mus musculus. Nature of the series: Compound was tested for its antitumor activity on L1210 leukemia in mice at the dose of 50 mg/kg (i.p.); Not significant. The series is classed as functional, organism-based. Also on record: dose 50 mg/kg.
Series [4] deals with Mus musculus. Nature of the series: Compound was tested for its antitumor activity on L1210 leukemia in mice at the dose of 8 mg/kg (i.p.); Not significant. The series is classed as functional, organism-based. Also on record: dose 8 mg/kg.
Series [5] has as its system Mus musculus. Nature of the series: Compound was tested for its antitumor activity on L1210 leukemia in mice at the dose of 3.2 mg/kg (i.p.); Not significant. The series is classed as functional, organism-based. Also on record: dose 3.2 mg/kg. An outline of the steps:
(§2)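 B6D2F1 adult mice inoculated ip with 10^5 L1210 cells on day 0. Drug given ip in olive oil on day 1, repeated days 5 and 9 only in mice without toxicity signs. Daily mortality monitoring with autopsy to assign leukemic vs toxic death. Index I = T/C × 100 from median survival; active if I > 125 and Wilcoxon W test significant; ∞ means >50% cured.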

The subject of series [6] is Mus musculus. Nature of the series: Compound was tested for its antitumor activity on L1210 leukemia in mice at the dose of 8 mg/kg (i.p.). The series is classed as functional. As to conditions: route intraperitoneal. An outline of the steps:
as §2

Series [7] deals with Mus musculus. Nature of the series: Compound was tested for its antitumor activity on L1210 leukemia in mice at the dose of 20 mg/kg (i.p.); Toxic. It counts as functional, organism-based. Also on record: dose 20 mg/kg. An outline of the steps: as §2
The test system of series [8] is Mus musculus. Nature of the series: Compound was tested for its antitumor activity on L1210 leukemia in mice at the dose of 3.2 mg/kg (i.p.). The series is classed as functional. As to conditions: route intraperitoneal. An outline of the steps: as §2
Series [9] deals with Mus musculus. Nature of the series: Compound was tested for its antitumor activity on L1210 leukemia in mice at the dose of 5 mg/kg (i.p.). As to conditions: route intraperitoneal. The series is classed as functional. An outline of the steps: as §2
Series [10] relates to Mus musculus. Nature of the series: Compound was tested for its antitumor activity on L1210 leukemia in mice at the dose of 2 mg/kg (i.p.); Not significant. The series is classed as functional, organism-based. On the set-up: dose 2 mg/kg. An outline of the steps:
as §2

Series [11] in a line: Acute LD50 of compound was evaluated on L1210 leukemia in mice. The series is classed as ADME, organism-based. The settings on record: mouse, in vivo. An outline of the steps: as §1
Series [12] deals with Mus musculus. Nature of the series: Compound was tested for its antitumor activity on L1210 leukemia in mice at the dose of 20 mg/kg (i.p.). As to conditions: route intraperitoneal. It counts as functional. An outline of the steps:
as §2

Series [13] has as its system Mus musculus. Nature of the series: Compound was tested for its antitumor activity on L1210 leukemia in mice at the dose of 30 mg/kg (i.p.); High percent value. On the set-up: dose 30 mg/kg. The series is classed as functional, organism-based. An outline of the steps:
as §2

In series [14] the test system is Mus musculus. Nature of the series: Compound was tested for its antitumor activity on L1210 leukemia in mice at the dose of 90 mg/kg (i.p.); Toxic. The series is classed as functional, organism-based. Also on record: dose 90 mg/kg. An outline of the steps: as §2
Series [15] has as its system Mus musculus. Nature of the series: Compound was tested for its antitumor activity on L1210 leukemia in mice at the dose of 10 mg/kg (i.p.). It counts as functional. The settings on record: route intraperitoneal. An outline of the steps: as §2
The subject of series [16] is Mus musculus. Nature of the series: Compound was tested for its antitumor activity on L1210 leukemia in mice at the dose of 20 mg/kg (i.p.); High percent value. It counts as functional, organism-based. On the set-up: dose 20 mg/kg. An outline of the steps: as §2
In series [17] the test system is Mus musculus. Nature of the series: Compound was tested for its antitumor activity on L1210 leukemia in mice at the dose of 2 mg/kg (i.p.). The series is classed as functional. The settings on record: route intraperitoneal. An outline of the steps: as §2
Series [18] has as its system Mus musculus. Nature of the series: Compound was tested for its antitumor activity on L1210 leukemia in mice at the dose of 60 mg/kg (i.p.); High percent value. The series is classed as functional, organism-based. Also on record: dose 60 mg/kg. An outline of the steps: as §2
Series [19] concerns Mus musculus. Nature of the series: Compound was tested for its antitumor activity on L1210 leukemia in mice at the dose of 30 mg/kg (i.p.); Toxic. The series is classed as functional, organism-based. Also on record: dose 30 mg/kg. An outline of the steps: as §2
Series [20] concerns Mus musculus. Nature of the series: Compound was tested for its antitumor activity on L1210 leukemia in mice at the dose of 10 mg/kg (i.p.); High percent value. It counts as functional, organism-based. On the set-up: dose 10 mg/kg. An outline of the steps: as §2

A word on the T/C: it is the ratio of treated to control. As a reminder, the LD50 is the dose at which mortality reaches 50%. A lower LD50 goes with greater toxicity. With `CN(N=O)C(=O)ON1C(=O)CCC1=O`, the T/C result with Mus musculus [1], in the series with Mus musculus [3] and with Mus musculus [4] was “inactive” throughout. This molecule gave an LD50 in [2] of 115 mg/kg.

In turn, `O=NN(CCCl)C(=O)Oc1ccc([N+](=O)[O-])cc1` yielded a median lethal dose (LD50) in series [2] of 17 mg/kg. Moreover, the T/C entry in the series on Mus musculus [5] and in the series on Mus musculus [4] was “inactive” in each case.

As to `O=NN(CCCl)C(=O)ON1C(=O)CCC1=O`, the figures for the T/C in the series with Mus musculus [6], in the series on Mus musculus [7] and in the series with Mus musculus [8] were 137%, “Toxic” and 125%, respectively. In [2], this molecule showed a 50% lethal dose (LD50) of 36 mg/kg.

For the molecule `O=NN(CCCl)C(=O)NCCSSCCNC(=O)N(CCCl)N=O` [DITIOMUSTINE], the T/C in the series with Mus musculus [9] is 212% and 133%; in the series on Mus musculus [12], 228%; in the series on Mus musculus [13], “High percent value”; in the series on Mus musculus [14], “Toxic”; in the series on Mus musculus [15] it was 151%; in the series on Mus musculus [16], “High percent value”. Besides, the T/C is 111% in the series on Mus musculus [17], “High percent value” with Mus musculus [18], “Toxic” in the series with Mus musculus [19] and “High percent value” in the series with Mus musculus [20]. Besides, the T/C result with Mus musculus [10] is “inactive”. Further, the LD50 in series [11] was 75 mg/kg; in series [2], 28 mg/kg.
